This note sets out measurements from ChEMBL document CHEMBL3769357, “Phosphoramidate protides of five flavones and their antiproliferative activity against HepG2 and L-O2 cell lines” (Eur J Med Chem, 2016).

For orientation: IC50 means the concentration at which inhibition is half-maximal. A high value points to weaker potency.

The nature of assay [1]: Cytotoxicity against human LO2 cells after 48 hrs by MTT assay. It is filed as cell-based. As to conditions: L02, 48 h. The essentials:
(§1)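 After 48 h, MTT (5 mg/mL in PBS) added, 4 h at 37 °C, DMSO added, absorbance read at 570 nm. IC50 is the 50% growth-inhibition concentration, mean of three independent experiments.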
Background: Formazan colour is commonly taken as a measure of viable cells.

In assay [2] the test system is HepG2. The assay can be described thus: Selectivity index, ratio of IC50 for human LO2 cells to human HepG2 cells.
Assay [3] deals with HepG2. The assay can be described thus: Antiproliferative activity against human HepG2 cells after 48 hrs by MTT assay. The class given is functional, cell-based. As to conditions: HepG2, 48 h. The gist of the method:
as §1

In the case of `COC(=O)[C@H](CC(C)C)NP(=O)(Oc1ccccc1)Oc1cc(OC(C)=O)c2c(=O)cc(-c3ccc(OC(C)=O)cc3)oc2c1` (some centres not stated), the IC50 in assay [1] came to 59.8 µM; in assay [3], 22.1 µM. In assay [2], the “Ratio IC50” value is on record as 2.706.
For the compound `COC(=O)CNP(=O)(Oc1ccccc1)Oc1cc(O)c2c(=O)cc(-c3ccc(O)c(O)c3)oc2c1` (configuration not stated), the IC50 in assay [1] and in assay [3] was 47.7 µM throughout. In assay [2], the “Ratio IC50” value came out at 1.
Take `COC(=O)[C@@H](NP(=O)(Oc1ccccc1)Oc1cc(O)c2c(=O)cc(-c3ccc(O)c(O)c3)oc2c1)C(C)C` (some centres not stated): the IC50 was found to be 8.2 µM in assay [1] and 16.6 µM in assay [3]. In addition, the “Ratio IC50” value in assay [2] is 0.494.
The corresponding values for `COC(=O)[C@H](CC(C)C)NP(=O)(Oc1ccccc1)Oc1cc(O)c2c(=O)cc(-c3ccc(O)cc3)oc2c1` (some centres not stated) are 52.8 µM, 37.2 µM and 1.419.
The corresponding values for `COC(=O)[C@@H](NP(=O)(Oc1ccccc1)Oc1cc(O)c2c(=O)cc(-c3ccc(O)cc3)oc2c1)C(C)C` (some centres not stated) are 26 µM, 27.3 µM and 0.952.
The corresponding values for `COC(=O)[C@H](CC(C)C)NP(=O)(Oc1ccccc1)Oc1cc(OC(C)=O)c2c(=O)cc(-c3ccc(OC(C)=O)c(OC(C)=O)c3)oc2c1` (some centres not stated) are 38.2 µM, 21 µM and 1.819.
`COC(=O)[C@H](Cc1ccccc1)NP(=O)(Oc1ccccc1)Oc1cc(O)c2c(=O)cc(-c3ccccc3)oc2c1` (some centres not stated): the IC50 in assay [1] and in assay [3] was > 100 µM throughout.
For the compound `COC(=O)[C@H](C)NP(=O)(Oc1ccccc1)Oc1cc(O)c2c(=O)c(-c3ccc(O)cc3)coc2c1` (some centres not stated), the IC50 in assay [1] stood at 15.7 µM; in assay [3], 57.2 µM. The “Ratio IC50” value in assay [2] is 0.274.
Taken in the same sequence, the figures for `COC(=O)[C@H](C)NP(=O)(Oc1ccccc1)Oc1cc(O)c2c(=O)cc(-c3ccccc3)oc2c1` (some centres not stated) were 62.3 µM, 35.3 µM and 1.765.
Taken in the same sequence, the figures for `COC(=O)CNP(=O)(Oc1ccccc1)Oc1cc(OC(C)=O)c2c(=O)cc(-c3ccc(OC(C)=O)cc3)oc2c1` (configuration not stated) were > 100 µM, 47.8 µM and >2.092.
Taken in the same sequence, the figures for `COC(=O)CNP(=O)(Oc1ccccc1)Oc1cc(OC(C)=O)c2c(=O)c(-c3ccc(OC(C)=O)cc3)coc2c1` (configuration not stated) were 55.2 µM, 39.7 µM and 1.39.
For `COC(=O)[C@H](C)NP(=O)(Oc1ccccc1)Oc1cc(OC(C)=O)c2c(=O)cc(-c3ccc(OC(C)=O)c(OC(C)=O)c3)oc2c1` (some centres not stated), the IC50 was 51.2 µM in assay [1] and 27.3 µM in assay [3]. In addition, the “Ratio IC50” value in assay [2] amounted to 1.875.
Taken in the same sequence, the figures for `COC(=O)[C@H](Cc1ccccc1)NP(=O)(Oc1ccccc1)Oc1ccc2c(=O)c(-c3ccc(O)cc3)coc2c1` (some centres not stated) were 39.3 µM, 52.1 µM and 0.754.
The corresponding values for `COC(=O)[C@@H](NP(=O)(Oc1ccccc1)Oc1cc(OC(C)=O)c2c(=O)cc(-c3ccc(OC(C)=O)cc3)oc2c1)C(C)C` (some centres not stated) are 29.4 µM, 18.4 µM and 1.59.
Taken in the same sequence, the figures for `COC(=O)CNP(=O)(Oc1ccccc1)Oc1cc(O)c2c(=O)cc(-c3ccc(O)cc3)oc2c1` (configuration not stated) were 71.5 µM, 59.7 µM and 1.198.
Consider `C#Cc1cccc(Nc2ncnc3cc(OCCOC)c(OCCOC)cc23)c1` [ERLOTINIB], for which the half-maximal inhibitory concentration (IC50) in assay [1] was determined as 18.5 µM; in assay [3], 5.8 µM. Further, the “Ratio IC50” value in assay [2] is 3.19.
Taken in the same sequence, the figures for `COC(=O)CNP(=O)(Oc1ccccc1)Oc1cc(O)c2c(=O)cc(-c3ccccc3)oc2c1` (configuration not stated) were 96.5 µM, 42.6 µM and 2.265.
As to `COC(=O)CNP(=O)(Oc1ccccc1)Oc1cc(OC(C)=O)c2c(=O)cc(-c3ccc(OC(C)=O)c(OC(C)=O)c3)oc2c1` (configuration not stated), the IC50 in assay [1] worked out at 57.1 µM; in assay [3] it was 26.4 µM. The “Ratio IC50” value in assay [2] came to 2.163.
`COC(=O)[C@H](Cc1ccccc1)NP(=O)(Oc1ccccc1)Oc1cc(OC(C)=O)c2c(=O)c(-c3ccc(OC(C)=O)cc3)coc2c1` (some centres not stated): the IC50 is > 100 µM in assay [1] and 63.2 µM in assay [3]. Besides, the “Ratio IC50” value in assay [2] came to 1.582.
Taken in the same sequence, the figures for `COC(=O)[C@@H](NP(=O)(Oc1ccccc1)Oc1cc(O)c2c(=O)cc(-c3ccccc3)oc2c1)C(C)C` (some centres not stated) were > 100 µM, 21.1 µM and >5.
Taken in the same sequence, the figures for `COC(=O)[C@H](CC(C)C)NP(=O)(Oc1ccccc1)Oc1cc(O)c2c(=O)c(-c3ccc(O)cc3)coc2c1` (some centres not stated) were 48.2 µM, 72.3 µM and 0.667.
As to `O=c1cc(-c2ccccc2)oc2cc(O)cc(O)c12` [CHRYSIN], the IC50 in assay [1] and in assay [3] was > 100 µM in each case.
As for `COC(=O)[C@H](C)NP(=O)(Oc1ccccc1)Oc1ccc2c(=O)c(-c3ccc(O)cc3)coc2c1` (some centres not stated), the figures for the IC50 in assay [1] and in assay [3] were 20.5 µM and 28.8 µM, respectively. Besides, the “Ratio IC50” value in assay [2] is 0.712.
In the case of `COC(=O)[C@H](CC(C)C)NP(=O)(Oc1ccccc1)Oc1cc(O)c2c(=O)cc(-c3ccccc3)oc2c1` (some centres not stated), the half-inhibitory concentration (IC50) in assay [1] and in assay [3] was > 100 µM in each case.
With `COC(=O)[C@H](Cc1ccccc1)NP(=O)(Oc1ccccc1)Oc1ccc2c(=O)c(-c3ccc(OC(C)=O)cc3)coc2c1` (some centres not stated), the IC50 in assay [1] was > 100 µM; in assay [3], 60.2 µM. The “Ratio IC50” value in assay [2] was >1.66.
For `COC(=O)CNP(=O)(Oc1ccccc1)Oc1ccc2c(=O)c(-c3ccc(OC(C)=O)cc3)coc2c1` (configuration not stated), the IC50 in assay [1] and in assay [3] was > 100 µM in each case.
Turning to `COC(=O)[C@H](CC(C)C)NP(=O)(Oc1ccccc1)Oc1cc(O)c2c(=O)cc(-c3ccc(O)c(O)c3)oc2c1` (some centres not stated), the IC50 in assay [1] is 34 µM; in assay [3], 22.4 µM. Moreover, the “Ratio IC50” value in assay [2] was 1.581.
Taken in the same sequence, the figures for `O=c1cc(-c2ccc(O)c(O)c2)oc2cc(O)cc(O)c12` [LUTEOLIN] were > 100 µM, 34.7 µM and >2.882.
On to `COC(=O)CNP(=O)(Oc1ccccc1)Oc1ccc2c(=O)c(-c3ccc(O)cc3)coc2c1` (configuration not stated), for which the IC50 in assay [1] was > 100 µM; in assay [3], 48.8 µM. The “Ratio IC50” value in assay [2] worked out at 2.049.
Taken in the same sequence, the figures for `COC(=O)[C@H](CC(C)C)NP(=O)(Oc1ccccc1)Oc1cc(OC(C)=O)c2c(=O)c(-c3ccc(OC(C)=O)cc3)coc2c1` (some centres not stated) were 60.1 µM, 54 µM and 1.113.
As for `COC(=O)[C@H](Cc1ccccc1)NP(=O)(Oc1ccccc1)Oc1cc(O)c2c(=O)cc(-c3ccc(O)cc3)oc2c1` (some centres not stated), the IC50 was > 100 µM in assay [1] and 36.6 µM in assay [3]. The “Ratio IC50” value in assay [2] is given as >2.732.
With `COC(=O)[C@H](Cc1ccccc1)NP(=O)(Oc1ccccc1)Oc1cc(O)c2c(=O)c(-c3ccc(O)cc3)coc2c1` (some centres not stated), the IC50 in assay [1] and in assay [3] was > 100 µM each time.
On to `COC(=O)[C@H](CC(C)C)NP(=O)(Oc1ccccc1)Oc1ccc2c(=O)c(-c3ccc(O)cc3)coc2c1` (some centres not stated), for which the IC50 in assay [1] worked out at 47.7 µM; in assay [3], 66 µM. For the same compound, the “Ratio IC50” value in assay [2] is given as 0.723.
The corresponding values for `COC(=O)[C@H](CC(C)C)NP(=O)(Oc1ccccc1)Oc1ccc2c(=O)c(-c3ccc(OC(C)=O)cc3)coc2c1` (some centres not stated) are 44.8 µM, 60 µM and 0.747.
As for `COC(=O)[C@H](Cc1ccccc1)NP(=O)(Oc1ccccc1)Oc1cc(OC(C)=O)c2c(=O)cc(-c3ccc(OC(C)=O)cc3)oc2c1` (some centres not stated), the IC50 in assay [1] amounted to 45.9 µM; in assay [3], 38.5 µM. In assay [2], the “Ratio IC50” value is given as 1.192.
On to `COC(=O)[C@H](C)NP(=O)(Oc1ccccc1)Oc1cc(O)c2c(=O)cc(-c3ccc(O)cc3)oc2c1` (some centres not stated), for which the IC50 in assay [1] amounted to 35.3 µM; in assay [3] it was 34.7 µM. In assay [2], the “Ratio IC50” value amounted to 1.017.
Consider `COC(=O)[C@H](Cc1ccccc1)NP(=O)(Oc1ccccc1)Oc1cc(O)c2c(=O)cc(-c3ccc(O)c(O)c3)oc2c1` (some centres not stated), for which the IC50 worked out at 39.1 µM in assay [1] and 15.7 µM in assay [3]. For the same compound, the “Ratio IC50” value in assay [2] came to 2.49.
Turning to `COC(=O)[C@H](Cc1ccccc1)NP(=O)(Oc1ccccc1)Oc1cc(OC(C)=O)c2c(=O)cc(-c3ccc(OC(C)=O)c(OC(C)=O)c3)oc2c1` (some centres not stated), the IC50 in assay [1] was 30.3 µM; in assay [3] it was 27.1 µM. Moreover, the “Ratio IC50” value in assay [2] is on record as 1.118.
Taken in the same sequence, the figures for `COC(=O)CNP(=O)(Oc1ccccc1)Oc1cc(O)c2c(=O)c(-c3ccc(O)cc3)coc2c1` (configuration not stated) were 44.5 µM, > 100 µM and <0.445.
